Laboratory results taken from ChEMBL document CHEMBL5370658, “Development of First-in-Class Dual Sirt2/HDAC6 Inhibitors as Molecular Tools for Dual Inhibition of Tubulin Deacetylation” (J Med Chem, 2023).
Activity calls are given as the source filed them. No cut-off for these calls is given here.

How the values were obtained:
W1 Ovarian cancer cell = assay: Cytotoxicity against human W1 Ovarian cancer cells assessed as reduction in cell viability incubated for 72 hrs by MTT assay; format: functional, cell-based
Outline: (§1)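 Cell viability EC50 from at least two independent experiments, each run in triplicate. Results are compared by t-test.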

[1] = molecular target: NAD-dependent protein deacylase sirtuin-6 (Homo sapiens) (UniProt Q8N6T7); assay: Inhibition of Sirt6 (unknown origin) using Ac-EALPKK(Myr)Y(NO2)GG-NH2 as substrate at 20 to 500 uM preincubated for 5 mins followed by enzyme addition and measured after 1 hr by RP-HPLC analysis; details: dose 20-500 µM, time 65.0 min
NAD-dependent protein deacylase sirtuin-6 (Homo sapiens), sequence (Q8N6T7 whole entry): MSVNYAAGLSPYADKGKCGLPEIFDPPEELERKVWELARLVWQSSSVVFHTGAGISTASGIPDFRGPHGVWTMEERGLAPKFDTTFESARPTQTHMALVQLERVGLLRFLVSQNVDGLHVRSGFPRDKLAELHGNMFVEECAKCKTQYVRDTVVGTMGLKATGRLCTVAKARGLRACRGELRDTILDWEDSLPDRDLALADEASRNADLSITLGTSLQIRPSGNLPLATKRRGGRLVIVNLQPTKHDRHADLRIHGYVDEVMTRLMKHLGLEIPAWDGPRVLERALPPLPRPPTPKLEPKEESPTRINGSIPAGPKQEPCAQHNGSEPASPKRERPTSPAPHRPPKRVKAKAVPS
Outline: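 Discontinuous HPLC assay, 120 µL in 20 mM Tris pH 7.8, 150 mM NaCl, 5 mM MgCl2, 0.2 mg/mL BSA, 5% DMSO. Inhibitor preincubated at 37 °C with NAD+ (1 mM) and substrate (Sirt5 5 µM; Sirt6 20 µM). Started with enzyme (Sirt5 100 nM; Sirt6 500 nM). Quenched with TFA/ACN. Sirt5 read by A220, Sirt6 by A360 (nitrotyrosine). Performed once in duplicates; IC50 by nonlinear regression.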

[2] = molecular target: Histone deacetylase 9 (Homo sapiens) (UniProt Q9UKV0); assay: Inhibition of HDAC9 (unknown origin) using Abz-SRGGK(STFA)FRR-NH2 as substrate at 6 to 20000 nM preincubated for 5 mins followed by substrate addition and measured every 30 secs for 30 mins by continuous fluorescence based assay; details: dose 6-20000 nM, time 35.0 min
Histone deacetylase 9 (Homo sapiens), sequence (Q9UKV0 whole entry): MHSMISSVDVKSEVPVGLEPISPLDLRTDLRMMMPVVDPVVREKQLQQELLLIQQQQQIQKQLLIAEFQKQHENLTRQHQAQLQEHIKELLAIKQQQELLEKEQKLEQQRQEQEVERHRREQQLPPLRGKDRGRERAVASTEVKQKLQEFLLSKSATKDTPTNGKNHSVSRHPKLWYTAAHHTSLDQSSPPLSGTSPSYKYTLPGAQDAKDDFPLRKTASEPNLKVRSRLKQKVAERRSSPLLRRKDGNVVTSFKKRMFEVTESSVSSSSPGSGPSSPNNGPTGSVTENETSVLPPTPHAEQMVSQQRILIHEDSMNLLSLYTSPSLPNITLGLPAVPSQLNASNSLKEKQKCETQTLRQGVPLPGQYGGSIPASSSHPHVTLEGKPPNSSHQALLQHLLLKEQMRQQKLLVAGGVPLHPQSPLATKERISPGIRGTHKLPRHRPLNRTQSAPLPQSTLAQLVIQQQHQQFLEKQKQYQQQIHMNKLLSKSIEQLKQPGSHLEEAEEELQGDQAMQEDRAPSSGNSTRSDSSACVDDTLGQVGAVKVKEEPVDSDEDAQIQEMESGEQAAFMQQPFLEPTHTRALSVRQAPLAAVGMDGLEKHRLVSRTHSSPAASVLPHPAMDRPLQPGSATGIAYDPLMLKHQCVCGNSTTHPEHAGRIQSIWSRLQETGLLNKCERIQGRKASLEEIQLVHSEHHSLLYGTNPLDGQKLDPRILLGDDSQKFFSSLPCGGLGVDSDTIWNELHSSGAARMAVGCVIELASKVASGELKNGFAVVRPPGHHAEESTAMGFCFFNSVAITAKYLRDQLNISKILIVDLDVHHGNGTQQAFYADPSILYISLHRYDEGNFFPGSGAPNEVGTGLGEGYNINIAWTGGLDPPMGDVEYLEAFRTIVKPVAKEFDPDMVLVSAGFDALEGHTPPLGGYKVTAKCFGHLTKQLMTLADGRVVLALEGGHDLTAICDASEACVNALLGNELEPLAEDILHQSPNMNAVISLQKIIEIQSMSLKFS
Outline: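 Continuous fluorescence assay in 20 mM HEPES pH 7.4, 140 mM NaCl, 10 mM KCl, 1 mM TCEP, 0.2 mg/mL BSA, 3% DMSO final. Enzyme (HDAC4 5 nM, HDAC5 10 nM, HDAC7 5 nM, HDAC9 20 nM) preincubated with inhibitor at room temperature. HDAC10 (5 nM) instead in 20 mM HEPES pH 7.4, 0.5 mg/mL BSA. Initial slope used as activity.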

[3] = molecular target: T1, Protein deacetylase HDAC6 (Homo sapiens) (UniProt Q9UBN7); assay: Binding affinity to HDAC6 in human MCF7 cells assessed as target engagement by measuring rescue of PROTAC induced protein degradation at 20 uM preincubated with compound for 30 mins followed by PROTAC 4-((5-(8-(2-((2-(2,6-dioxopiperidin-3-yl)-1,3-dioxoisoindolin-4 yl)oxy)acetamido)octanamido)-2-meth …; format: cell-based; details: time 6.5 hrs
T1 sequence (whole entry): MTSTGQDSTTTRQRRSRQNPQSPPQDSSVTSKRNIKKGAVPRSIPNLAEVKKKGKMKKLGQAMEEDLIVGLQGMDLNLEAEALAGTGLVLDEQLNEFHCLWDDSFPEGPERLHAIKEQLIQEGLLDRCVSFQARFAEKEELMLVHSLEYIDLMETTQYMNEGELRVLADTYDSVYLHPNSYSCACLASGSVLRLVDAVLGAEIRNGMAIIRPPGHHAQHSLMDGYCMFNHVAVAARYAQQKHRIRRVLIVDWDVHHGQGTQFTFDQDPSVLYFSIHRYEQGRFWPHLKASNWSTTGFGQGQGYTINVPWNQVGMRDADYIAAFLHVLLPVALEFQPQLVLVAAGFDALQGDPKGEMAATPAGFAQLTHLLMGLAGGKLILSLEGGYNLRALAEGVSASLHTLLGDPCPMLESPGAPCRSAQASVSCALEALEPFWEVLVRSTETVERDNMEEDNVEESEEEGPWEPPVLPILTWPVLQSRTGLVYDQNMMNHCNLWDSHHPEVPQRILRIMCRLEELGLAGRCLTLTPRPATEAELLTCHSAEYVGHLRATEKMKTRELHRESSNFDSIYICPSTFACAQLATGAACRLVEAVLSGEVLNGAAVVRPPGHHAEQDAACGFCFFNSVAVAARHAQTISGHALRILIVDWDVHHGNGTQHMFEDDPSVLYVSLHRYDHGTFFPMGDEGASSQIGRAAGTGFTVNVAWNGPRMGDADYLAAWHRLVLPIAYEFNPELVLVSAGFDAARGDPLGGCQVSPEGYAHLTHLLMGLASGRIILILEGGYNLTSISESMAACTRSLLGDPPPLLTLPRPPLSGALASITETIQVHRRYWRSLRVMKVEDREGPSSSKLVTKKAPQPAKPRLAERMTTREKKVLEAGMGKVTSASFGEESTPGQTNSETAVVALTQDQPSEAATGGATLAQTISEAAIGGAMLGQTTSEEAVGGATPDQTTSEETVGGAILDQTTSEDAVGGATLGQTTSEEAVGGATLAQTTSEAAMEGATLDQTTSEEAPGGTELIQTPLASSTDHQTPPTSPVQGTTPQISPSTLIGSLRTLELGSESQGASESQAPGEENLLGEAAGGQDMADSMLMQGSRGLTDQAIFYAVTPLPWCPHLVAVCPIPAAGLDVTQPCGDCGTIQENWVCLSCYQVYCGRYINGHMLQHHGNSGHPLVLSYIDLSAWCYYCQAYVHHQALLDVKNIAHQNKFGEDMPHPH

HGC-27 = assay: Cytotoxicity against human HGC-27 cells assessed as reduction in cell viability incubated for 72 hrs by MTS assay; format: functional, cell-based; outline: as §1

- inhibition [1]: inactive
- inhibition [2]: inactive
- Activity [3]: Active
Structure (SMILES): CCCCN(Cc1ccc(C(=O)NO)cc1)C(=O)CCCCn1cc(COc2cccc(Cc3cnc(NC(=O)CSc4nc(C)cc(C)n4)s3)c2)nn1
- Activity (W1 Ovarian cancer cell): Active
- Activity (HGC-27): Active
